From PubChem
L major viab: Leishmania major promastigote growth inhibition; Leishmania major promastigotes, resazurin fluorescence viability; inhibition, % at 10 µM; AID 1063; 200,000 tested, 9% active;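 note: promastigotes grown with compound for 44 hours at 28 °C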
Rad51 HR inh: blocks human Rad51 in homologous recombination; inhibition, % at 10 µM; 200,000 tested, 0.085% active; hRad51 DNA strand exchange, fluorescence dequenching; AID 1385;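 active = inhibition above 40% at the single screening dose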
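Test system: preformed human Rad51 ssDNA filaments; also added: Donor/quencher-labelled 47-bp dsDNA substrate; doses: 10 µM final, single point; times: 37 °C 15-min filament assembly, 30-min compound preincubation, 15-min exchange; detection: FRET fluorescence dequenching, excitation 485 nm, emission 520 nm; read-out basis: Fluorescence-based percent inhibition, control- and blank-normalised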
Arbovirus anti: antivirals against arbovirus infection; arbovirus infection cell-based antiviral screen; inhibition, % at 10 µM; 200,000 tested, 0.37% active; AID 1251; in the data active = inhibition above about 30%
Wee1 degr inh: inhibitors of human Wee1 degradation | reporter increase, % at 5 µM | HeLa Luc-Wee1K328M stability, luciferase luminescence; 100% = proteasome inhibitor MG132 effect | AID 1321 | P30291 | 220,000 tested, 1.2% active;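 active = activation above the mean of all tested compounds plus 3 SD, set per screening run, cut at about 8.8% in these data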;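 note: cells exposed to compound for 20 h before luminescence read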
CHOP inhibitor: inhibitors of CHOP induction in ER stress response | 220,000 tested, 3.8% active | AID 2732 | CHO-K1 CHOP-promoter luciferase, tunicamycin-induced, 15-18 h | inhibition, % at 10 µM;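 active = compounds that reduced the stress-induced luciferase reporter signal by more than about 70% of percent inhibition, limit read from the data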
PKD1 kinase inh: blocks activity of human protein kinase D1; inhibition, % (concentration not given with the values); PKD1 kinase fluorescence polarization assay; Q15139; AID 797; 200,000 tested, 0.056% active
Target sequence (Q15139 whole entry, looked up): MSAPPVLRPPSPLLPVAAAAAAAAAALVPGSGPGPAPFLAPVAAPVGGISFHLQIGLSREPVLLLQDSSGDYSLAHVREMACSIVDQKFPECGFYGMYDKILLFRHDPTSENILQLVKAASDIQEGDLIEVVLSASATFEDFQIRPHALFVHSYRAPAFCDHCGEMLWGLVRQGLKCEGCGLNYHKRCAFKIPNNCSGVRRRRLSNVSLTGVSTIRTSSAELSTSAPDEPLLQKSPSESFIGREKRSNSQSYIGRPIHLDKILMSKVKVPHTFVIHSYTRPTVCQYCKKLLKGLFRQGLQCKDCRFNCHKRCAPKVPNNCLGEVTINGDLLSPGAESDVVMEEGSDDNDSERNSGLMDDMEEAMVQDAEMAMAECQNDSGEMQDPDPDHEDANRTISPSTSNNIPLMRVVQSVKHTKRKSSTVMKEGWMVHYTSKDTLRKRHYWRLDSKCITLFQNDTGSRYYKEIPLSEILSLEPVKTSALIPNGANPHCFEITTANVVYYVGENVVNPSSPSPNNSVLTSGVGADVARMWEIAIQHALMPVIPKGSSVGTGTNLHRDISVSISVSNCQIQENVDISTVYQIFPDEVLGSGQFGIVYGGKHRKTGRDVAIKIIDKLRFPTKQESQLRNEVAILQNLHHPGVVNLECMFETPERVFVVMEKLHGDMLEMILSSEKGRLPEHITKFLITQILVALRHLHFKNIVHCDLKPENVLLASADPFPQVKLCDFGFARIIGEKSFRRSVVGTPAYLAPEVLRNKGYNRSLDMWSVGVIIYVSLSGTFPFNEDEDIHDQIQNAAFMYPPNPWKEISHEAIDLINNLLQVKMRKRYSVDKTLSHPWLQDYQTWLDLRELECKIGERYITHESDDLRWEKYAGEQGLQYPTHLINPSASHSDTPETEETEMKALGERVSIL
Hits are given with their value; . = inactive; / = not tested or not shown. This is a sample that favours compounds with a hit; in the whole collection about 12% have one here. Cut-off read from the data, not from the text of the source, unless noted: active = inhibition above about 50%; inactive = the rest.

SMILES	L major viab	Rad51 HR inh	Arbovirus anti	Wee1 degr inh	CHOP inhibitor	PKD1 kinase inh
O=C(C1CCCCN1S(=O)(=O)c1ccccc1[N+](=O)[O-])N1CCOCC1 (configuration not stated)	.	.	.	.	.	.
O=C1C2C3C=CC(C3)C2C(=O)N1/N=C/c1ccc(-c2ccccc2[N+](=O)[O-])o1 (configuration not stated)	.	.	.	.	.	.
O=C(NCCC1=CCCCC1)C(=O)NCC(c1ccco1)N1CCN(c2ccccc2)CC1 (configuration not stated)	88.5	.	.	.	94.3	.
C=CCNC(=S)NNc1nc2c(c(=O)[nH]1)C1(CCCCC1)Cc1ccccc1-2	.	.	.	.	93	.
O=C(CN1CCCCCCC1)N/N=C/c1ccc(F)c(F)c1	97	.	.	.	.	.
Cc1ccc(NC(=O)c2ccc([N+](=O)[O-])o2)cc1C	100.2	/	.	.	.	.
O=C(Nc1ccc(Cl)cc1)Nc1nc(-c2ccccc2)cs1	.	.	.	.	.	.
Cc1ccc2c(CC(=O)NCCc3ccc(S(N)(=O)=O)cc3)coc2c1	/	.	/	.	.	/
Cc1cccc(NC(=S)NNC(=O)COc2ccc(Cl)cc2Cl)c1	.	.	.	.	.	.
Cc1cccc(N2CCN(C(=O)COc3cccc4c3OC(C)(C)C4)CC2)c1C	.	.	.	.	79	.
Cc1ccc(-c2[nH]nc3c2C(c2cccnc2)C(C#N)=C(N)O3)cc1 (configuration not stated)	71	/	.	.	.	.
CCc1ccc2c(c1)cc(C)c1nnc(SCC(=O)Nc3cc(OC)c(OC)cc3C(=O)O)n12	.	/	.	.	.	.
C/C(=N\NC(=O)CNc1cccc(C(F)(F)F)c1)c1ccc(Br)cc1	.	.	.	.	94	.
CCOC(=O)c1c(NC(NC(=O)C(C)C)C(Cl)(Cl)Cl)sc2c1CCC2 (configuration not stated)	86.0	.	.	.	.	.
Cc1ccc(Oc2ncnc(N)c2[N+](=O)[O-])cc1C	.	.	.	.	.	.
O=S(=O)(c1ccc(-c2csc(-c3cccnc3)n2)cc1)N1CCCC1	.	.	.	.	.	.
CSc1ccc(/C=C/C(=O)c2ccc(NC(=O)C(C)C)cc2)cc1	100.0	.	.	.	.	.
CC(C)N(C)NC(=S)Nc1ccccc1	62.5	.	.	.	.	.
O=C(COC(=O)c1ccc([N+](=O)[O-])o1)c1ccccc1	.	/	.	.	.	.
O=C(COc1ccccc1)NC(=S)Nc1cccc(NC(=O)c2ccccc2Cl)c1	.	.	.	.	.	.
Cc1nc(SCC(=O)Nc2nc3ccccc3s2)c(C#N)c(C)c1C	.	.	.	.	102.4	.
Cc1cccc(NC(=S)N(CCCN2CCOCC2)Cc2cn(C)c3ccccc23)c1	89.6	.	.	.	.	.
CCOc1ccc(OCC)c(-c2c(=O)n(OCc3ccccc3Br)c3ccccc3[n+]2[O-])c1	71	.	.	.	.	.
CC(=O)N1CCN(C(=S)Nc2ccc(SC(F)F)cc2)CC1	.	.	.	.	.	.
COc1ccc2oc3cc(C)[n+]([O-])c(-c4ccc(Cl)cc4)c3c2c1	.	.	45	.	.	.
SMILES	L major viab	Rad51 HR inh	Arbovirus anti	Wee1 degr inh	CHOP inhibitor	PKD1 kinase inh
CCOC(=O)c1nnn(-c2nonc2N)c1CS(=O)(=O)c1ccccc1	.	.	.	.	.	.
Cn1c(=O)c2ncn(CC(=O)N/N=C/c3ccco3)c2n(C)c1=O	.	/	.	.	.	.
CCCC(=O)Nc1ccc(-c2nc3cc(C)ccc3o2)cc1	.	.	.	.	.	.
COc1ccc(/C=C/C(=O)Nc2ccccc2Cl)cc1S(=O)(=O)N1CCOCC1	/	/	/	.	.	/
Cn1cccc1Cc1nnc(SCC(=O)Nc2cccc(F)c2)n1-c1ccc(F)cc1	.	.	.	.	.	.
CN1CCN(C(=O)c2cnn3c2NC(c2ccccc2)CC3C(F)(F)F)CC1 (configuration not stated)	.	.	.	.	.	.
C/C(=N\NC(=O)c1cccnc1)c1cc2ccccc2o1	.	.	.	.	.	.
CCC(C)NC(=O)CC(NS(=O)(=O)c1ccc(NC(C)=O)cc1)C(C)C (configuration not stated)	.	.	.	9.8	.	.
CCOc1ccc(NC(=O)[C@@H](NC(=O)c2ccccc2Br)C(C)C)cc1	98	.	.	.	.	.
CC1=NN(c2ccccc2)C(=O)/C1=C/c1cccs1	.	.	.	.	.	.
